From PubChem
The list is not random: actives were taken first. Their share in the collection is about 3.1%.
A1 inh – inhibitors of the anti-apoptotic protein A1, read as caspase activation; MEF A1-2A-BIM cells, Caspase-Glo 3/7 luminescence, 3 h; percent of clofoctol response, vehicle zero; caspase activation, % (test concentration not listed); 330,000 tested, 0.066% active;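 active = over half of replicate activation scores above 10%, or exactly half above 10 with the replicate mean above 10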
TAG inh – inhibitors of triacylglycerol accumulation. H9c2 cells, Nile Red lipid (TAG) fluorescence; cells loaded with 200 µM oleic acid. inhibition, % at 12.5 µM. 230,000 tested, 0.66% active;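 active = pattern-corrected inhibition of lipid staining of at least 50% with the nuclear-stain viability signal not falling by more than 50%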
Calb FLC – C. albicans growth modulation with fluconazole; C. albicans CaCi-2 + fluconazole, Alamar Blue growth, 48 h; growth inhibition, % (test concentration not listed); 300,000 tested, 0.57% active;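 active = growth inhibition above about 58% in most replicates, limit read from the data, passing the limit was not always enough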;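 note: all wells also contain fluconazole at 8 µg/ml as a sub-toxic cotreatment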
T cruzi repl – blocks replication of Trypanosoma cruzi; T. cruzi beta-gal in NIH3T3, luminescence, 90 h; 300,000 tested, 1.4% active; inhibition, % (test concentration not listed);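 active = mean inhibition across valid replicates above about 55%, limit read from the data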;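 note: signal also drops with host cell toxicity which is not excluded here; higher percent means less beta-gal luminescence so fewer parasites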
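Material: NIH/3T3 host cells with β-galactosidase reporter T. cruzi; Input: 5,000 host fibroblasts per well; Medium: DMEM, 2% fetal bovine serum; Compound: 50 nL DMSO compound solution per well; Schedule: 3 h host attachment, then at least 90 h co-culture; Detection: luminescent β-galactosidase signal after 60 min lysis.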
CSC inhib – blocks cancer stem cells. cancer stem cell-like cells viability, luminescence. inhibition, % at 7.5 µM. 300,000 tested, 1.1% active; in the data active = inhibition above about 75%; tested in HMLE shEcad cells
Beta cell apopt – blocks beta cell apoptosis | protection from apoptosis, % (no concentration beside the values) | AID 435005 | INS-1E cytokine-induced death, ATP luminescence, 48 h; percent of positive-control rescue, neutral wells zero | 300,000 tested, 0.8% active;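 active = Every replicate reaches about 75%, or at least half do and their mean reaches it too, limit read from the data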;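 note: higher means more ATP so stronger rescue from cytokine killing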
TAG conf – triacylglycerol accumulation inhibition, confirmation; shares compounds with TAG inh; H9c2 lipid accumulation, Nile Red fluorescence; cells loaded with 200 µM oleic acid; inhibition, % at 12.5 µM; 990 tested, 71% active; AID 651629;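 active = mean inhibition across replicates of 40% or more; inactive = mean inhibition below 40%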
Hits are given with their value; i = inactive; ? = inconclusive; nt = not tested or not shown.

SMILES	A1 inh	TAG inh	Calb FLC	T cruzi repl	CSC inhib	Beta cell apopt	TAG conf
CCOC(=O)C(NC(=O)CC)(Nc1ccc(C(O)(C(=O)OCC)C(F)(F)F)cc1C)C(F)(F)F (configuration not stated)	i	55.4	i	i	i	i	i
Fc1ccc(Cn2nnnc2C(c2ccc(Cl)cc2)N2CC=C(c3ccc(F)cc3)CC2)cc1 (configuration not stated)	i	nt	i	69	i	i	nt
O=P(Nc1ccccc1)(Nc1ccccc1)Oc1ccc(Cl)cc1	i	nt	i	i	i	i	nt
C#C[C@@]1(O)CCC2C3CCC4=C/C(=N/OCC(=O)NC(CCC(N)=O)C(=O)O)CC[C@]4(C)C3CC[C@@]21C (some centres not stated)	i	nt	i	i	i	i	nt
Cc1nn(Cc2ccc(Cl)cc2Cl)c(Cl)c1C(=O)O	i	i	i	i	i	i	nt
COC(=O)C1=C(c2ccccc2OCc2ccccc2)C[C@@H]2CC[C@H]1N2C(=O)NCc1ccc(OC)c(OC)c1	i	56.3	nt	nt	i	i	i
Cc1oc(-c2ccc(F)cc2F)nc1CN1C[C@@H]2C[C@@H](C1)c1cccc(=O)n1C2	i	nt	i	i	i	i	nt
COc1cccc(C2(O)CCN(Cc3ccncc3)CC2)c1	i	i	i	i	i	i	nt
Fc1ccc(C2=CCN(C(c3ccc(Cl)cc3)c3nnnn3Cc3ccccc3)CC2)cc1 (configuration not stated)	i	i	?	i	i	i	nt
COc1cc(C)c(CNCCc2c[nH]c3ccccc23)cc1C	i	nt	nt	i	i	i	nt
CCCCn1c(N)c(C(=O)NCc2cccs2)c2nc3ccccc3nc21	i	67.4	i	54.9	i	i	i
COC(=O)C1=C(c2ccccc2OCc2ccccc2)C[C@@H]2CC[C@H]1N2C(=O)NCc1cccc(F)c1	i	i	nt	nt	i	i	nt
CCOC(=O)c1c(NC(=O)C(c2ccccc2)c2ccccc2)sc2c1C1CCN2CC1	i	nt	i	55	82	i	nt
COC(=O)C1=C(c2cc3ccccc3s2)C[C@@H]2CC[C@H]1N2C(=O)N1CCOCC1	i	51.6	i	i	i	i	44.9
N#CC1=C(N)Oc2c(c(=O)sc3ccccc23)C1c1cccnc1 (configuration not stated)	i	i	i	77	i	i	nt
CC/C(=N\NC(=O)c1ccccc1)c1c(O)n(C2CCCCC2)c(=O)[nH]c1=O	i	nt	i	i	i	i	nt
C/C1=C\[C@@H](C)C/C=C/[C@H]2[C@@H]3O[C@]3(C)[C@@H](C)[C@H]3[C@H](Cc4c[nH]c5ccccc45)NC(=O)[C@]32C(=O)/C=C/C(=O)[C@@H]1O	11	nt	i	i	i	nt	nt
CN(c1ccccc1)P(=O)(N1CC1)N1CC1	nt	i	nt	nt	nt	nt	nt
CN(C(=O)COC(=O)c1cn(C)c2ccccc12)C1CCCCC1	i	i	nt	nt	i	i	nt
O=P(O)(O)CN1CCNCCN(CP(=O)(O)O)CCNCC1	nt	56.8	nt	nt	nt	nt	63.0
